# Compound activity from PubChem.
# In the library only some 2.3% were active in any assay of this set; here they are far more common.
# OXTR agonist: activates the human oxytocin receptor | AID 2435 | 320,000 compounds, 0.32% hits | CHO-OTR cells, Fluo-8 calcium fluorescence; normalized: DMSO 0%, oxytocin 100% | activation, % at 3 µM;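 active = activation above the mean of all tested compounds plus 3 SD, cutoff set per screening run, cut at about 20% in these data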;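 also: peak over basal fluorescence ratio from a 100 s FLIPR kinetic read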
# OXTR potentiator: human OXTR potentiation. CHO-OTR cells, Fluo-8 calcium fluorescence, potentiator mode; 0% = oxytocin EC15, 100% = EC100. P30559. 320,000 compounds, 0.061% hits. activation, % at 3 µM. AID 2445;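 active = activation above that plate's cutoff, the mean activation of tested compounds plus 3 SD, cut at about 6.6% in these data, passing the limit was not always enough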
#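 System: human OTR in CHO cells / Also added: sub-maximal oxytocin, roughly EC15 / Control set: EC15 oxytocin low, 75 nM oxytocin high / Schedule: 6 min compound pre-incubation at room temperature, 100 s kinetic read / Compound: single-point 3.0 µM / Replication: singlicate / Technique: Fluo-8 calcium dye fluorescence / Read-out basis: % activation of max/min ratio relative to oxytocin controls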
# TAAR1 ag: human TAAR1 agonism | activation, % at 3 µM | AID 624467 | Q96RJ0 | 360,000 compounds, 0.99% hits | CHO RD-HGA16 TAAR1, Fluo-8 calcium fluorescence; vehicle wells 0%, saturating PEA agonist 100%;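 active = activation above the mean activation of all test compounds in the run plus 3 SD, cut at about 38% in these data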
#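 Assay system: CHO-derived RD-HGA16 cells with stable Gα16 and human TAAR1; timing: 17-24 h seeding, 75 min 37 °C dye, 30 min RT; read-out: % activation from peak over basal fluorescence ratio, DMSO-to-PEA scaled; measured by: kinetic Fluo-8 calcium fluorescence; benchmarks: low control DMSO, high control PEA (EC100); doses: 3 µM single concentration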
# TAAR1 antag: human TAAR1 antagonism | Q96RJ0 | inhibition, % at 3 µM | 360,000 compounds, 1.5% hits | CHO RD-HGA16 TAAR1, Fluo-8 calcium fluorescence, antagonist;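 active = inhibition above a per-plate cutoff, the mean inhibition of test compounds on that plate plus 3 SD, cut at about 49% in these data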
#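 Test system – hTAAR1-expressing CHO RD-HGA16 cells, Gα16-coupled · Also added – β-PEA at EC80 concentration, post-compound challenge · Compound – 3 µM, single point · Incubation – dye loading 75 min at 37 °C, then 30 min room temperature · Measured by – Fluo-8 intracellular calcium dye fluorescence, real-time kinetic reads · Benchmarks – vehicle and agonist controls · Replicates – singlicate, one well per test compound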
# V1aR counter: activates human V1a receptor in oxytocin agonist counter-screen; P37288; CHO-V1R cells, Fluo-8 calcium fluorescence, agonist mode; 0% DMSO, 100% 3 nM vasopressin; activation, % at 3 µM; 320,000 compounds, 0.25% hits;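 active = activation above the mean activation of all tested compounds plus 3 SD, per screening run, cut at about 20% in these data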;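 also: signal is peak over basal fluorescence ratio across a 100 second FLIPR read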
# Target sequence (P37288 whole entry, looked up): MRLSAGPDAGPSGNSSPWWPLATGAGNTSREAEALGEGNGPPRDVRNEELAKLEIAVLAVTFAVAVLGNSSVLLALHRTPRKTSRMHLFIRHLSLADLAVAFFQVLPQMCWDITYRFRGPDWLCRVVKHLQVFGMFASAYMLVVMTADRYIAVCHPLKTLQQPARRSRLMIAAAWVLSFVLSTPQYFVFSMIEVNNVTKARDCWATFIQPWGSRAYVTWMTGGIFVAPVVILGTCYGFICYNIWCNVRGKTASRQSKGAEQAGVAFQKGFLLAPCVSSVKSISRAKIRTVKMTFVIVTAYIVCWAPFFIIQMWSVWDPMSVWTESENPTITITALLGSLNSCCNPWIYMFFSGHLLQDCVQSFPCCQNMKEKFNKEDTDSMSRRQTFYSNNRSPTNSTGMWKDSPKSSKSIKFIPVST
# V1R ag confirm: human V1a receptor agonism, confirmation; shares compounds with V1aR counter; activation, % at 3 µM; CHO-V1R cells, Fluo-8 calcium fluorescence, agonist; 180 compounds, 20% hits;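 active = average activation exceeds primary screen hit cutoff, cut at about 21% in these data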;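 also: peak over basal fluorescence ratio during a 100 s FLIPR read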
# OXTR counter: OXTR agonism, counter-screen for V1R agonists; shares compounds with V1aR counter; CHO-OTR cells, Fluo-8 calcium fluorescence, agonist; activation, % at 3 µM; 180 compounds, 10% hits; AID 434969;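 active = mean activation over three repeats above the cutoff from the earlier oxytocin receptor agonist screen, cut at about 20% in these data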;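 also: peak over minimum fluorescence ratio within a 100 second FLIPR read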
# A number is an active result; n = inactive; x = no result given; ! = a repeat was not active.
SMILES,OXTR agonist,OXTR potentiator,TAAR1 ag,TAAR1 antag,V1aR counter,V1R ag confirm,OXTR counter
COc1ccc(C(C)(O)c2nc(-c3ccc(OC)nc3)cs2)cc1 (centres undefined),x,x,n,n,x,x,x
Cc1ccc(SCc2nc(-c3ccccc3)no2)cc1,n,n,n,n,n,x,x
CCC(C)(C)c1ccc(OCCCC[n+]2cccc(C)c2C)c(C(C)(C)CC)c1,n,n,n,n,31.1,n,n
O=C(c1ccccc1NS(=O)(=O)c1ccc(F)cc1)N1CCc2ccccc21,n,n,n,n,24.1,n,n
CN1CCCN(S(=O)(=O)c2ccc(O)c(C(=O)O)c2)CC1,n,n,n,n,n,x,x
CCn1c(=O)c(C(=O)NNC(=O)c2cccc(Cl)c2)c(O)c2ccccc21,n,n,37.6,70.8,25.6,n,n
CC1CCN(S(=O)(=O)c2cccc(C(=O)NC3CCS(=O)(=O)C3)c2)CC1 (centres undefined),x,x,n,n,x,x,x
COc1cc(OC)c(NC(=O)c2cncn2-c2ccc(F)cc2)cc1Cl,n,n,n,n,n,x,x
Cc1ccc(S(=O)(=O)NCC(=O)N/N=C/c2ccc(Cl)cc2)cc1,n,n,n,n,21.9,n,n
COC(=O)[C@H](Cc1c[nH]c2ccccc12)NC(=O)Cc1c[nH]c2ccccc12,n,n,n,n,21.5,n,n
NS(=O)(=O)c1ccc(CCNC(=O)C(=O)C2C(=O)Nc3ccccc32)cc1 (centres undefined),n,n,n,n,n,x,x
CN(C)c1ccc(C(=O)/C=C/c2cccnc2)cc1,n,n,n,n,n,x,x
CCCCCCN1C=CC=C/C1=C/C=C(C#N)C#N,n,n,n,n,n,x,x
COc1ccc2nc(NC(=O)Cc3ccc(OC)c(S(=O)(=O)N4CCOCC4)c3)sc2c1,n,n,n,n,22.8,n,n
O=C(NCC(=O)N1CCN(C(=O)c2ccccc2)CC1)c1ccc(Cl)cc1Cl,n,n,n,n,n,x,x
CCN1C(=S)SC(=O)C1=C1C=C(C)N(Cc2ccco2)C(C)=C1,n,n,n,n,24.3,22.8,n
C#CCOCCOCCOCCNc1nc(N2CCN(C(=O)CCCCCCCCCCNC(=O)[C@H]([C@@H](C)CC)n3cc(CCCCCN)nn3)CC2)nc(N2CCN(C(=O)CCCCCCCCCCNC(=O)[C@H](CCCCN)n3cc(CCCC(=O)O)nn3)CC2)n1,n,n,x,x,20.3,n,n
C=CCn1cc(CN2CCC(C(=O)Nc3cccc(-c4cccc(Cl)c4)c3)CC2)c(C)n1,n,n,n,n,22.5,n,n
CCOc1cccc(C2C(C(=O)c3ccc(C)o3)=C(O)C(=O)N2c2nccs2)c1 (centres undefined),n,n,n,n,38.6,n,n
Cc1ccccc1NC(=O)C1CCN(C(=O)N2CCOc3ccccc32)CC1,n,n,n,n,n,x,x
COC(=O)C1=NN(C(=O)c2ccc(C)cc2)C(O)(c2ccc(Cl)cc2)C1 (centres undefined),n,n,x,x,32.9,n,n
CCCCNC(=O)C1CC(c2cccc([N+](=O)[O-])c2)=NO1 (centres undefined),n,n,n,n,n,x,x
CC(C)N1C(=O)S/C(=C\c2ccc(-c3ccc(Cl)c(C(=O)O)c3)o2)C1=O,n,n,n,n,n,x,x
CC1=NN(c2ccccc2)C(=O)/C1=C/N(C)C,n,n,n,n,n,x,x
COc1ccc(CC(N)c2csc(NC(=O)c3ccccc3)n2)cc1 (centres undefined),x,x,n,n,x,x,x
SMILES,OXTR agonist,OXTR potentiator,TAAR1 ag,TAAR1 antag,V1aR counter,V1R ag confirm,OXTR counter
O=C(Cc1ccc(Nc2nc3ccc(Br)cc3[nH]2)cc1)NCCc1cccs1,n,n,n,n,n,x,x
CCCCCCCCCCOC(=O)Cn1c(COc2ccc(OC)cc2)[n+](C)c2ccccc21,22.1!,n,x,x,29.7,n,n
CCC1CCCCN1CCCNC(=O)c1ccc(N2CCOCC2)c(NS(=O)(=O)c2ccc(OC)cc2)c1 (centres undefined),n,n,n,n,21.1,n,n
C#CCOCCOCCOCCNc1nc(N2CCN(C(=O)CCCCCCCCCCNC(=O)[C@H](CCCCN)n3cc(C)nn3)CC2)nc(N2CCN(C(=O)CCCCCCCCCCNC(=O)[C@@H]([C@H](C)O)n3cc(C)nn3)CC2)n1,n,n,x,x,30.7,n,n
COc1ccc(CNC(=O)OC23CN(C(=O)OC(C)C)N(C(=O)OC(C)C)CC2(O)CN(S(=O)(=O)c2ccc(C)cc2)C3)cc1OC (centres undefined),x,x,n,n,x,x,x
Cc1cccc(N(C(=O)c2snc(C(N)=O)c2N)C(C(=O)NC2CCCC2)c2ccncc2)c1 (centres undefined),n,n,n,n,n,x,x
CC12CC3CC(C)(C1)CC(Nc1nc(N4CCOCC4)nc4ccccc14)(C3)C2,n,n,n,n,n,x,x
CS(=O)(=O)c1ccc(Cl)c(NC(=O)COC(=O)CCc2c[nH]c3ccccc23)c1,n,n,n,n,27.7,n,n
CC(C)Cn1c(-c2ccc(Br)cc2)c[nH]c1=S,n,n,n,n,34.8,n,n
O=C(Nc1nnc(-c2ccc3c(c2)CCCC3)o1)c1ccccc1,n,n,n,n,34.5,n,n
CS(=O)(=O)c1ccc(Nc2nc(C(N)Cc3ccc(F)cc3)cs2)cc1 (centres undefined),x,x,n,n,x,x,x
CCOc1cc(/C=C2\CCCc3c2nc2ccccc2c3C(=O)O)ccc1OC,n,n,59.0,n,59.6,n,n
O=C1C=C(C#Cc2ccc(Oc3ccccc3)cc2)C[C@@H](c2ccc(F)cc2)C1,x,x,n,n,x,x,x
Cc1ccc(S(=O)(=O)Cn2nnnc2C(CC(C)C)N2CCN(C3CCCC3)CC2)cc1 (centres undefined),n,n,n,n,n,x,x
CCOC(=O)c1csc(NC(=O)COc2ccc(Cl)cc2Cl)n1,n,n,n,n,22.3,n,n
COc1cc(-c2cc(NC=O)c3ncc(-c4cccc(C(F)(F)F)c4)n3c2)cc(OC)c1OC,x,x,n,n,x,x,x
C=CCn1c(C)c(/C=C/c2cc[n+](C)cc2)c2ccccc21,n,n,n,n,25.2,n,n
C=CCNS(=O)(=O)c1ccc(N2C(=O)c3ccccc3C2=O)cc1,n,n,n,n,n,x,x
CCC(=O)c1ccc(OCC(=O)Nc2nc(C)cs2)cc1,n,n,n,n,n,x,x
COc1ccc(Nc2cc(C(=O)NCCCOC(C)C)c3ccccc3n2)c(OC)c1,n,n,n,n,25.4,n,n
